In data set [1] the target is Serine/threonine-protein kinase PAK 2 (Homo sapiens, UniProt Q13177). Nature of the data set: Inhibition of wild-type human partial length PAK2 (P151 to R525 residues) expressed in bacterial expression system after 1 hr by Z-LYTE assay.
The test system of data set [2] is Mus musculus. Description: Inhibition of c-KIT phosphorylation at Y823 residue in tumor of human GIST5R cells xenografted in nude mouse at 100 mg/kg, po administered as single dose and measured after 2 hrs. The data set is classed as functional, organism-based. Summed up: (§1)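 Female nu/nu mice bearing subcutaneous GIST-5R xenografts (cells in Matrigel, right flank) given one oral gavage dose of 100 mg/kg in HKI suspension (0.5% methocellulose/0.4% Tween80 in ddH2O). Tumors collected over a 2 h time course; p-c-KIT, p-ERK and p-AKT assessed by Western blot; plasma drug levels monitored in parallel.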

For data set [3], the system named is Mus musculus. Nature of the data set: Inhibition of c-KIT phosphorylation at Y719 residue in tumor of human GIST5R cells xenografted in nude mouse at 100 mg/kg, po administered as single dose and measured after 2 hrs. The class given is functional, organism-based. Summed up:
as §1
In general terms: A xenograft is tissue or cells of one species grown in another, often human tumour cells in immunodeficient mice.

Data set [4] deals with Mus musculus. Description: Inhibition of ERK phosphorylation at T202/Y204 residue in tumor of human GIST5R cells xenografted in nude mouse at 100 mg/kg, po administered as single dose and measured after 2 hrs. The class given is functional, organism-based. Summed up:
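Female nu/nu mice bearing subcutaneous GIST-5R tumors (cells in Matrigel, right flank) given one oral dose of 100 mg/kg in 0.5% methylcellulose/0.4% Tween80. Tumors collected over a 2 h time course. p-c-KIT, p-ERK and p-AKT measured alongside plasma drug levels.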

Data set [5] relates to Mast/stem cell growth factor receptor Kit (Homo sapiens), P10721 [V559D]. Description: Binding affinity to human partial length c-KIT V559D mutant (Y545 to D952 residues) expressed in bacterial expression system assessed as enzyme remaining activity at 1 uM by Kinomescan method relative to control. Put shortly: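 KINOMEscan binding profile (DiscoverX) run at 1 μM against a panel of 468 kinases and mutants. Read-out is percent of control (%Ctrl) remaining bound.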
Mast/stem cell growth factor receptor Kit (Homo sapiens), P10721 [V559D], sequence (P10721 whole entry V559D, the tested form may be a part): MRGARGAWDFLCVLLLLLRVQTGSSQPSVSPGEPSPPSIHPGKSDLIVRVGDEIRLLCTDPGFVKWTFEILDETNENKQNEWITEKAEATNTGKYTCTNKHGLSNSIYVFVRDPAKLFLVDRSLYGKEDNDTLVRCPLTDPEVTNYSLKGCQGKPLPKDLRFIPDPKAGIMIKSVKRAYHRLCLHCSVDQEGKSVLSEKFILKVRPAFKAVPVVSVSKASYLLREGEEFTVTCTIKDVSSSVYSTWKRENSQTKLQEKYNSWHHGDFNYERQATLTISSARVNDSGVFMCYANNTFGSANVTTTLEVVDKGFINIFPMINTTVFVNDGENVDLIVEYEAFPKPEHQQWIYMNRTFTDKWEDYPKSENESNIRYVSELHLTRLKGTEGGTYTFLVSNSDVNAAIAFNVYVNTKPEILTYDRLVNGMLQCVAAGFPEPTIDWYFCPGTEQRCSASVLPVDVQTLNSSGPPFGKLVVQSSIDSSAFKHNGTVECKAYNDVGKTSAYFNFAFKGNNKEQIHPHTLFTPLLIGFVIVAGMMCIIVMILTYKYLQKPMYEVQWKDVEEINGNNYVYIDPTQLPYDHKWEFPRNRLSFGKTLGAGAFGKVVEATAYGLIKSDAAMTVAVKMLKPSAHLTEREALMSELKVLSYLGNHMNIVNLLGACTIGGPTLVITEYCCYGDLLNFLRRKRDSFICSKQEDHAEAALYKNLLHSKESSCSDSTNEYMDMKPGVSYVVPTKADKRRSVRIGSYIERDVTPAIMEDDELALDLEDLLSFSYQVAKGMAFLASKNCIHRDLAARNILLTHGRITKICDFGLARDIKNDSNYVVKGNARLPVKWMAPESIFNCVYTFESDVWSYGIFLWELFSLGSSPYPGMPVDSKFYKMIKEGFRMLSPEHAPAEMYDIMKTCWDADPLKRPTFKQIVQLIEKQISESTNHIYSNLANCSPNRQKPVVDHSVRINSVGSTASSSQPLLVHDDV

Data set [6] deals with T1, Mast/stem cell growth factor receptor Kit (Homo sapiens, UniProt P10721, T670I). Description: Inhibition of His-tagged c-KIT T670I mutant (544 to 935 residues) (unknown origin) expressed in baculovirus infected sf9 cells pre-incubated for 60 mins followed by ATP addition and measured after 1 hr by Z-LYTE assay.
T1 sequence (P10721 26-976 T670I limits assumed): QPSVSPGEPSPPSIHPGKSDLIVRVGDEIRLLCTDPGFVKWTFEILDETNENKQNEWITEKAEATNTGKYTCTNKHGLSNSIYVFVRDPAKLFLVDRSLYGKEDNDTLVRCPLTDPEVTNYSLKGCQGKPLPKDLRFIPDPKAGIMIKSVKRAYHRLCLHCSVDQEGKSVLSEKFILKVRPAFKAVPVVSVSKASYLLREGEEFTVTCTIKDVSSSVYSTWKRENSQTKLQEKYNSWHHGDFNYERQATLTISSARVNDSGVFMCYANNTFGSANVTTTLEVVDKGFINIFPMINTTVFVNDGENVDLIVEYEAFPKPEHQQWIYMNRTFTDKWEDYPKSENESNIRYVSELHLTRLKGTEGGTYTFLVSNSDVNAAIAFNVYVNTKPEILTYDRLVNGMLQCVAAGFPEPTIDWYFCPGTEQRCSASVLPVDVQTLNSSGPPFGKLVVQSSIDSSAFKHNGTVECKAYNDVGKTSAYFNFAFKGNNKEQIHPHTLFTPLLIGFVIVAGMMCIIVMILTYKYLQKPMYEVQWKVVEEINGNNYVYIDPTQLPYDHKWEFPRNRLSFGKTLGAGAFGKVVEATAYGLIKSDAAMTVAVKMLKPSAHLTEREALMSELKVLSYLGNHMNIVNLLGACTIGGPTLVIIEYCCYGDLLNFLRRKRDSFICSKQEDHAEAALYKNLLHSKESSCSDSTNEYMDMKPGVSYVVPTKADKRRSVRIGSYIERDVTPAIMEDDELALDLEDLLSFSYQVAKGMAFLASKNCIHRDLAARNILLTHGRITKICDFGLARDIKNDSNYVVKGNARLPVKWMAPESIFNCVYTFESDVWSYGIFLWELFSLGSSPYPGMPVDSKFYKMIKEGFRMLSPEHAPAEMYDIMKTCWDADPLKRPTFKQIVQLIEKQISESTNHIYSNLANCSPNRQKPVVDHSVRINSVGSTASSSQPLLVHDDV
Data set [7] can be described thus: Apparent volume of distribution in mouse at 10 mg/kg, po measured after 5 to 720 mins by LC-tandem mass spectrometry analysis. The data set is classed as ADME, organism-based. The settings on record: in vivo. Summed up: (§2)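 Mice dosed 1 mg/kg i.v. or 10 mg/kg p.o.; plasma drug levels by LC-MS/MS, parameters by noncompartmental analysis; values not from triplicate testing.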

The nature of data set [8]: Half-life in mouse at 1 mg/kg, iv measured after 2 to 720 mins by LC-tandem mass spectrometry analysis. The data set is classed as ADME, organism-based. The settings on record: in vivo. Put shortly:
as §2

Data set [9] has as its system Mast/stem cell growth factor receptor Kit (Homo sapiens), P10721 [D816H]. Nature of the data set: Inhibition of TEL fused c-KIT D816H mutant (unknown origin) transfected in mouse BAF3 cells assessed as growth inhibition after 72 hrs by CCK8 assay. The data set is classed as cell-based. Put shortly:
(§3)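 Tel-c-KIT-transformed BaF3 lines (IL-3 independent) kept in RPMI 1640 with 10% FBS, 2% L-glutamine and pen/strep. Cells at 1.5 to 5 × 10^4 cells/mL mixed with graded compound and incubated 72 h at 37 °C, 5% CO2. Viability by CCK-8 absorbance at 450 nm, normalized to DMSO. GI50 from dose–response fit.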

The nature of data set [10]: Tmax in Sprague-Dawley rat at 1 mg/kg, iv measured after 2 to 720 mins by LC-tandem mass spectrometry analysis. The data set is classed as ADME, organism-based. The conditions noted are these: in vivo. Put shortly:
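Male Sprague–Dawley rats (190-210 g), fasted 12 h, given 1 mg/kg i.v. or 10 mg/kg p.o. in DMSO/5% glucose water (1:9). Blood sampled at 2–720 min (i.v.) or 5–720 min (p.o.). Plasma proteins precipitated with methanol using caffeine internal standard, then LC-MS/MS. Noncompartmental analysis; F = AUC0-∞ ratio corrected for dose; triplicate ±SD.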

Data set [11] is filed under the species Homo sapiens. Nature of the data set: Induction of cell cycle arrest in human GIST5R cells harboring 560 to 578 deletion/T670I double mutant after 24 hrs. The class given is functional, cell-based.
Data set [12] has as its target Serine/threonine-protein kinase pim-3 (Homo sapiens, UniProt Q86V86). Nature of the data set: Binding affinity to wild-type human partial length PIM3 (G16 to A317 residues) expressed in bacterial expression system assessed as enzyme remaining activity at 1 uM by Kinomescan assay relative to control. Summed up:
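KINOMEscan competition binding panel of 468 kinases and mutants, compound at 1 μM; binding reported as percent of control.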

Data set [13] has as its system Mast/stem cell growth factor receptor Kit (Homo sapiens), P10721 [L576P]. Nature of the data set: Inhibition of TEL fused c-KIT L576P mutant (unknown origin) transfected in mouse BAF3 cells assessed as growth inhibition after 72 hrs by CCK8 assay. The class given is cell-based. Summed up:
as §3
(Formazan colour is commonly taken as a measure of viable cells.)

In data set [14] the test system is Mast/stem cell growth factor receptor Kit (Homo sapiens), P10721 [UNDEFINED MUTATION]. Description: Inhibition of c-KIT 560 to 578 deletion mutant in human GISTT1 cells assessed as reduction in STAT3 phosphorylation at 0.1 uM to 3 uM after 1 hr by Western blot analysis. The data set is classed as cell-based. Summed up:
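Serial compound dilutions applied for 1 h to GIST-T1, GIST-T1-T670I (CRISPR/Cas9 T670I knock-in, clone confirmed by Sanger sequencing) or GIST-5R cells in DMEM with 10% FBS. Cells then lysed and phospho-proteins detected by standard Western blotting.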
In general terms: A western blot detects proteins with antibodies after separation by electrophoresis.

In data set [15] the target is Mast/stem cell growth factor receptor Kit (Homo sapiens, UniProt P10721). Description: Inhibition of wild type c-KIT phosphorylation at Y719 residue in human COLO320DM cells after 2 hrs by Western blot analysis. The class given is cell-based.
Mast/stem cell growth factor receptor Kit (Homo sapiens, UniProt P10721), sequence (P10721 whole entry): as the sequence (P10721 whole entry V559D, the tested form may be a part) above, with D559V counted along it
Data set [16] concerns GISTT1. Description: Induction of apoptosis in human GISTT1 cells harboring c-KIT 560 to 578 deletion mutant assessed as increase in cleaved caspase level after 24 hrs by Western blot analysis. The data set is classed as functional, cell-based.
Data set [17] is described as follows: Antiproliferative activity against human GIST5R cells harboring c-KIT 560 to 578 deletion/T670I double mutant incubated for 72 hrs by CCK8 assay. The class given is functional. Summed up:
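Adherent GIST cells seeded at 1.5-5 × 10^4 cells/mL and left overnight at 37 °C, 5% CO2. Medium then replaced with medium holding serial compound dilutions; 72 h incubation. Viability by CCK-8, absorbance at 450 nm, normalized to DMSO control; GI50 from dose-response fit.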

Data set [18] addresses T1, Mast/stem cell growth factor receptor Kit. Nature of the data set: Inhibition of TEL fused wild type c-KIT T670I mutant (unknown origin) transfected in mouse BaF3 cells assessed as reduction in phosphorylation at Y703 residue after 2 hrs by Western blot analysis. The class given is cell-based.
The target in data set [19] is Macrophage colony-stimulating factor 1 receptor (Homo sapiens, UniProt P07333). Description: Inhibition of wild-type human partial length CSF1R (I564 to S939 residues) expressed in bacterial expression system after 1 hr by Z-LYTE assay.
Macrophage colony-stimulating factor 1 receptor, sequence (P07333 whole entry, the tested form may be a part): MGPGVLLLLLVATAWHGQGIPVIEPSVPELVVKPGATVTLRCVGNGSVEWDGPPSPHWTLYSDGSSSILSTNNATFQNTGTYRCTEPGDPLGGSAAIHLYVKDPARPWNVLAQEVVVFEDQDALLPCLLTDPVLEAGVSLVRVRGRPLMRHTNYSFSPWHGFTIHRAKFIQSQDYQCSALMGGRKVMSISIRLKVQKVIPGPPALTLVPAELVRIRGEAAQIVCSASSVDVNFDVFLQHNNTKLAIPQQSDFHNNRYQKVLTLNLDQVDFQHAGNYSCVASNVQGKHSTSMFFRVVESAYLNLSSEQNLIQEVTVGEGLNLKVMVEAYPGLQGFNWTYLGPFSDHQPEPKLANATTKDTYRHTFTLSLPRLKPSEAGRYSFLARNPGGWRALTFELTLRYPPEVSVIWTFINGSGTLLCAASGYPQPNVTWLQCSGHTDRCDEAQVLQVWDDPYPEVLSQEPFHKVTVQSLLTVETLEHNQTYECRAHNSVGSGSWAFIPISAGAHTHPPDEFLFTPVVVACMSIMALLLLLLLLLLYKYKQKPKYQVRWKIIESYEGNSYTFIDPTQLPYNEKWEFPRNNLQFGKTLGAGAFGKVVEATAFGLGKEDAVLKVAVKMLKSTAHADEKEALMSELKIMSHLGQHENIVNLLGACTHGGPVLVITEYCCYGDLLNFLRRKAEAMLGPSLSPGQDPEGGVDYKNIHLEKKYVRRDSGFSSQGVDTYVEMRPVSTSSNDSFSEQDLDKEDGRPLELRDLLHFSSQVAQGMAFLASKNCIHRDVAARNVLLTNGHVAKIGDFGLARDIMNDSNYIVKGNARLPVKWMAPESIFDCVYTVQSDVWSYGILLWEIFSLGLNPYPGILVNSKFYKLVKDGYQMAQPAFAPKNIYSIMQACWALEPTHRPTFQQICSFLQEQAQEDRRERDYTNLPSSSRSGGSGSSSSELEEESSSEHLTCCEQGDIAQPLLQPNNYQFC
Data set [20] can be described thus: Tmax in mouse at 10 mg/kg, po measured after 5 to 720 mins by LC-tandem mass spectrometry analysis. The data set is classed as ADME, organism-based. The settings on record: in vivo.

The source made the active and inactive calls. The rule behind the calls is not given here. Some results are limits rather than exact numbers.

As usually defined, the IC50 is the concentration needed to halve the response being measured. A word on the half-life: it is the time in which the quantity being followed falls by half. High values mean slow loss, low ones fast loss. What is called GI50 is the concentration giving 50% growth inhibition. What is called Tmax is the time from dosing to the highest level. Usually EC50 stands for the concentration that produces a half-maximal response.

Mast/stem cell growth factor receptor Kit (Homo sapiens), P10721 [UNDEFINED MUTATION], sequence (P10721 whole entry, looked up, stated change not applied): as the sequence (P10721 whole entry V559D, the tested form may be a part) above, with D559V counted along it
Mast/stem cell growth factor receptor Kit (Homo sapiens), P10721 [D816H], sequence (P10721 whole entry D816H, the tested form may be a part): as the sequence (P10721 whole entry V559D, the tested form may be a part) above, with D559V, D816H counted along it
Mast/stem cell growth factor receptor Kit (Homo sapiens), P10721 [L576P], sequence (P10721 whole entry L576P, the tested form may be a part): as the sequence (P10721 whole entry V559D, the tested form may be a part) above, with D559V, L576P counted along it
Serine/threonine-protein kinase PAK 2, sequence (Q13177 whole entry, the tested form may be a part): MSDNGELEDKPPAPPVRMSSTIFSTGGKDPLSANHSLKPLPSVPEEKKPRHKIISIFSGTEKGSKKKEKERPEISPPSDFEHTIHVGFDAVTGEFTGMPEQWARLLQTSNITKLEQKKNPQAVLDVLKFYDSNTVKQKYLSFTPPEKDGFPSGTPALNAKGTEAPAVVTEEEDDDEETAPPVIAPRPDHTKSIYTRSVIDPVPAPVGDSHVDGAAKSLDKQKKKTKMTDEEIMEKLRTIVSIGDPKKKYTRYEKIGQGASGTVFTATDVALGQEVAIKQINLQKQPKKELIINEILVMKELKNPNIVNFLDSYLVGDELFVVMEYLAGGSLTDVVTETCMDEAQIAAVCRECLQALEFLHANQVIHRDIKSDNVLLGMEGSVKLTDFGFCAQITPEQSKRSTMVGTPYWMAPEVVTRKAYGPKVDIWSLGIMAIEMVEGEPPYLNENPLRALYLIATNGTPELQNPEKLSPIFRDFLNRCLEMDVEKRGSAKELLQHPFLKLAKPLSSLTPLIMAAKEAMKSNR

For `O=C(CC(=O)Nc1ccc2c(/C=C/c3ccccn3)n[nH]c2c1)Nc1cccc(F)c1`, the results for the IC50 in [1], in data set [6] and in data set [19] were more than 10000 nM, 45 nM and 14.2 to 14.3 nM, respectively. Moreover, the inhibition result in data set [2], in [3], in data set [4] and in data set [14] was “inactive” throughout. Further, the Activity in data set [5] was less than 1%; in data set [11] it was “Dose-dependent effect”; in [12], 0%; in data set [16], “Dose-dependent effect”. In addition, the Vz in data set [7] was determined as 19 L/kg. The compound further showed a half-life in [8] of 294 min. Also, the concentration for 50% growth inhibition (GI50) in [9] is 6840 nM; in data set [13], 157 nM; in [17], 475 nM. The Tmax worked out at 1.02 min in data set [10] and 30 min in [20]. Besides, the EC50 in [15] came out at 1430 nM; in data set [18], 77 nM.

The record behind these values is ChEMBL document CHEMBL4304743, “Discovery of ( E)- N1-(3-Fluorophenyl)- N3-(3-(2-(pyridin-2-yl)vinyl)-1 H-indazol-6-yl)malonamide (CHMFL-KIT-033) as a Novel c-KIT T670I Mutant Selective Kinase Inhibitor for Gastrointestinal Stromal Tumors (GISTs)” (J Med Chem, 2019).
